Source: ChEMBL document CHEMBL1126280, “Development of a novel series of styrylquinoline compounds as high-affinity leukotriene D4 receptor antagonists: synthetic and structure-activity studies leading to the discovery of (+-)-3-[[[3-[2-(7-chloro-2-quinolinyl)-(E)-ethenyl]phenyl][[3- (dimethylamino)-3-oxopropyl]thio]methyl]thio]propionic …” (J Med Chem, 1992)

Experiments:
[1] = target: T1, Cysteinyl leukotriene receptor 1 (Cavia porcellus, UniProt Q2NNR5); assay: (§1) In vitro inhibition of [3H]LTD4 binding to guinea pig lung membranes; assay type: tissue-based, Membrane
T1 sequence (Q2NNR5 whole entry): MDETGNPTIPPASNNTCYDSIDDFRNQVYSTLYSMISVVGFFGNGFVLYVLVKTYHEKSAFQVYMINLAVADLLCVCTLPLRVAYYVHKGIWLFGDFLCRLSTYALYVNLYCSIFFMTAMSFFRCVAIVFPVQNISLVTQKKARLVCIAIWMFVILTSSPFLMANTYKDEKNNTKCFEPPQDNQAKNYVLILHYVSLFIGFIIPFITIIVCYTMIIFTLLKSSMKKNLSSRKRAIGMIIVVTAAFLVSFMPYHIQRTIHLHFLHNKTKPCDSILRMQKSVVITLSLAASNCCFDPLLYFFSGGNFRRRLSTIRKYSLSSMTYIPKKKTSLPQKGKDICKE

[2] = system: Rattus norvegicus; assay: Compound was evaluated in vivo for inhibition of dyspnea induced by a 5 min aerosol of ovalbumin in 6 hyperreactive rats for each of three doses; assay type: functional
How it was run: (§2)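 Oral dosing in hyperreactive rats. Dyspnea was provoked by a 5 min ovalbumin aerosol. Six rats were used at each of three doses. The ED50 was derived from the percent inhibition of dyspnea across those doses.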

[3] = system: Cavia porcellus; assay: Compound was evaluated in vivo for its effective dose against bronchoconstriction induced by LTD4 (0.2 ug/kg, iv) in anesthetized guinea pigs followed by id administration; assay type: functional
How it was run: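 Anesthetized guinea pigs were dosed once intraduodenally and challenged with LTD4 (0.2 μg/kg iv) 10, 30 and 50 min later. The effective dose is the minimum id dose giving over 50% inhibition of bronchoconstriction within 50 min. The number of experiments is reported with each value.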

[4] = target: T2, Cysteinyl leukotriene receptor 1 (Cavia porcellus) (UniProt Q2NNR5); assay: In vitro inhibition of [3H]LTD4 binding to guinea pig lung membranes at 1 uM; assay type: functional, tissue-based; conditions: Membrane
T2 sequence (whole entry): T1 sequence (Q2NNR5 whole entry)

[5] = system: Rattus norvegicus; assay: Compound was evaluated in vivo for inhibition of dyspnea induced by a 5 min aerosol of ovalbumin in 6 hyperreactive rats at dose of 0.5 mg/Kg; assay type: functional
How it was run: (§3)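 Oral single-dose test in hyperreactive rats, six animals, with dyspnea provoked by a 5 min ovalbumin aerosol. The value is the percent inhibition of dyspnea at the one stated dose.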

[6] = system: Rattus norvegicus; assay: Compound was evaluated in vivo for inhibition of dyspnea induced by a 5 min aerosol of ovalbumin in six hyperactive rats for each of three doses; assay type: functional; how it was run: as §2
[7] = target: T1, Cysteinyl leukotriene receptor 1; assay: as §1; assay type: functional, tissue-based, Membrane
[8] = system: Rattus norvegicus; assay: Compound was evaluated in vivo for inhibition of dyspnea induced by a 5 min aerosol of ovalbumin in 6 hyperreactive rats at dose of 1.5 mg/Kg; assay type: functional; how it was run: as §3

| SMILES | IC50 [1] [µM] | Effective dose [3] [mg/kg] | also measured |
| --- | --- | --- | --- |
| C(=C\c1ccc2ccccc2n1)/c1ccccc1 | 6 | – | – |
| COC(=O)COc1cccc(/C=C/c2ccc3ccccc3n2)c1 | – | 10 | ED50 [2]: 2 mg/kg |
| C(=C\c1ccc2ccccc2n1)/c1cccnc1 | 6 | – | – |
| CC(Oc1cccc(Sc2ccc3ccc(Cl)cc3n2)c1)C(=O)O (stereo unspecified) | – | – | inhibition [4]: 24% |
| CCOC(=O)CCCOc1cccc(/C=C/c2ccc3ccccc3n2)c1 | – | 5 | ED50 [2]: 1.5 mg/kg |
| O=C(O)CCCOc1cccc(/C=C/c2ccc3ccccc3c2)c1 | – | – | inhibition [4]: 11% |
| O=C([O-])CCCOc1cccc(/C=C/c2ccc3ccc(Cl)cc3n2)c1.[Na+] | – | 2.5 | inhibition in vivo at 0.5 mg/kg [5]: 41% |
| CCCC/C=C/c1ccc2nc(/C=C/c3cccc(OCC(=O)OC)c3)ccc2c1 | – | – | inhibition [4]: 12% |
| COC(=O)COc1cccc(/C=C/c2ccc3cc(C)ccc3n2)c1 | – | >10 | IC50 [7]: 0.93 µM |
| O=C(O)CCSC(SCCC(=O)O)c1cccc(/C=C/c2ccc3ccc(Cl)cc3n2)c1 | – | 0.5 | ED50 [2]: 0.1 mg/kg |
| O=C([O-])CCCOc1cccc(/C=C/c2ccc3cc(Cl)c(Cl)cc3n2)c1.[Na+] | – | 1 | ED50 [2]: 0.5 mg/kg |
| O=C([O-])CCCOc1cccc(/C=C/c2ccc3c(Cl)cccc3n2)c1.[Na+] | – | >5 | – |
| O=C([O-])CCCOc1cccc(/C=C/c2ccc3cc(Cl)ccc3n2)c1.[Na+] | – | 5 | inhibition in vivo at 1.5 mg/kg [8]: 40% |
| C(=C\c1ccc2ccccc2n1)/c1ccncc1 | 3.3 | – | – |

More lines, main results first:

| IC50 [1] [µM] | SMILES | Effective dose [3] [mg/kg] | also measured |
| --- | --- | --- | --- |
| 0.057 | O=C(O)CCSC(SCCC(=O)O)c1cccc(CCc2ccc3ccc(Cl)cc3n2)c1 | – | – |
| 0.0136 | O=C(O)CCSC(SCCC(=O)O)c1cccc(OCc2ccc3ccc(Cl)cc3n2)c1 | – | – |
| 0.06 | CN(C)CCSC(SCCC(=O)O)c1cccc(/C=C/c2ccc3ccc(Cl)cc3n2)c1 (stereo unspecified) | – | – |
| 0.25 | O=C(O)CCSC(SCCC(=O)O)c1cccc(CCCc2ccc3ccc(Cl)cc3n2)c1 | – | – |
| 0.089 | CN(C)C(=O)CCSC(SCCC(=O)O)c1cccc(SCc2ccc3ccc(Cl)cc3n2)c1 (stereo unspecified) | – | – |
| 0.0022 | O=C(O)CCSC(SCCC(=O)N1CCOCC1)c1cccc(/C=C/c2ccc3ccc(Cl)cc3n2)c1 (stereo unspecified) | – | Effective dose [2]: 0.15 mg/kg; Inhibition [6]: 43% |
| 0.0003 | NC(=O)CCSC(SCCC(=O)O)c1cccc(/C=C/c2ccc3ccc(Cl)cc3n2)c1 (stereo unspecified) | 0.5 | – |
| 0.44 | O=C(O)CCSC(SCCC(=O)O)c1cccc(NC(=O)c2ccc3ccccc3n2)c1 | – | – |
| 0.032 | O=C(O)CCSC(SCCC(=O)O)c1cccc(C2CC2c2ccc3ccc(Cl)cc3n2)c1 (stereo unspecified) | – | – |
| 0.0008 | CN(C)C(=O)CCSC(SCCC(=O)O)c1cccc(/C=C/c2ccc3ccc(Cl)cc3n2)c1 (stereo unspecified) [MK-571] | 0.1 | ED50 [2]: 0.07 mg/kg |
